The list is not random: actives were taken first. Their share in the collection is about 0.74%.
RGS16-Gao – modulators of RGS16 binding to Galphao, primary screen, biochemical, human proteins, multiplexed bead flow cytometry; Regulator of G-protein signaling 16 (Homo sapiens) + Guanine nucleotide-binding protein …; bead-based flow cytometry RGS16-Galphao binding, fluorescence; actives lie on both sides; binding response (% of control), % at 10 µM; 220,000 compounds, 0.38% hits; AID 1441, 2008;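 also: Galphao activated by GDP with aluminum fluoride before binding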
Target sequence (O15492 whole entry, looked up): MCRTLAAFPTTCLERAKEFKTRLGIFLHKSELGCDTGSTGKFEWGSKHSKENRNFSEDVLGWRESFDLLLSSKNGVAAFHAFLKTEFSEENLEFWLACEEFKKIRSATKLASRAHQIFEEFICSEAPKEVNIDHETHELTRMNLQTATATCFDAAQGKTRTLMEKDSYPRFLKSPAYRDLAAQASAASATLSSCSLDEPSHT
Target sequence (P09471 whole entry, looked up): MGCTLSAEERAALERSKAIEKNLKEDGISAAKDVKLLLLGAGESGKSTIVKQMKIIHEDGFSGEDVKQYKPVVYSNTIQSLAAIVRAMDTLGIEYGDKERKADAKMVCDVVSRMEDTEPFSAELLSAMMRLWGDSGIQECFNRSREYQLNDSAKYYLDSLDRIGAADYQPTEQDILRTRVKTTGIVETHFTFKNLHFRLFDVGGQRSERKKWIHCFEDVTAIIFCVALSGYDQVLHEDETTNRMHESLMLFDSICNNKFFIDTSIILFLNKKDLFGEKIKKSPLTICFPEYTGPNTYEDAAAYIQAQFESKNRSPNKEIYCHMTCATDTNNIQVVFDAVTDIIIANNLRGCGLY
RGS8-Gao reg – RGS8-Galphao binding modulators, primary screen, biochemical, multiplexed bead flow cytometry; Guanine nucleotide-binding protein G(o) subunit alpha (Homo sapiens), P09471; response (percent of control binding), % at 10 µM; 220,000 compounds, 0.34% hits; actives lie on both sides; AID 1423, 2008; in the data active = response below about 60% or above about 140%; inactive = in between;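 also: Galphao activated as the GDP aluminium fluoride complex binding bead-coupled RGS8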
Calb biofilm kill – clotrimazole potentiators killing C. albicans biofilm, primary screen, 4-compound mixtures. C. albicans biofilm persisters + clotrimazole, fluorescence viability; primary screen in compound mixtures of four per well. inhibition, % at 7.6 µM. 120,000 compounds, 0.02% hits;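 active = inhibition above 30.3% in the primary screen of four-compound pools, then above 30% when the compound was retested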;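 also: compounds exposed to preformed 24 h biofilms for 48 h; 0% = untreated biofilm control and 100% = clotrimazole plus chlorhexidine kill blank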
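Test system: C. albicans CAF4-2 wild-type biofilms; buffer or medium: RPMI/MOPS medium, pH 7.0; schedule: 24 h biofilm formation, then 48 h compound exposure, 37 °C; detection: Alamar Blue fluorescence; measure: percent inhibition of biofilm viability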
RGS4-Gao reg – modulators of RGS4 binding to Galphao, primary screen, biochemical, multiplexed bead flow cytometry | Guanine nucleotide-binding protein G(o) subunit alpha (Homo sapiens), P09471 | actives lie on both sides | binding response (% of control), % at 10 µM | 220,000 compounds, 0.33% hits; in the data active = binding response below about 49% or above about 150%; inactive = in between;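 also: fluorescent Galphao activated with aluminum fluoride binding bead-coupled RGS4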
RGS7-Gao reg – RGS7-Galphao binding modulators, primary screen, biochemical, multiplexed bead flow cytometry. Guanine nucleotide-binding protein G(o) subunit alpha (Homo sapiens), P09471. actives lie on both sides. binding response (% of control), % at 10 µM. 220,000 compounds, 0.35% hits. AID 1439, 2008; in the data active = binding response below about 49% or above about 150%;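 also: fluorescent Galphao held in activated GDP-AlF4 state binding bead-coupled RGS7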
RGS-Gao – modulators of RGS–Galpha-o binding, primary screen, biochemical, multiplexed beads, flow cytometry, RGS4/7/8/16/19; shares compounds with RGS16-Gao; multiplexed bead flow cytometry; RGS4–Galpha-o binding response, % at 10 µM; 1,600 compounds, 99% hits; AID 1504, 2009;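 also: fluorescently labeled Galpha-o bound to GDP with aluminium fluoride binding biotinylated RGS beads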
Avidin counter – disruption of biotin probe capture by avidin, counter-screen for RGS protein interaction modulators, biochemical, flow cytometry, bead-based; shares compounds with RGS16-Gao; streptavidin beads, fluorescein-biotin binding; inhibition, % at 10 µM; 1,700 tested, under 10 active; AID 1783, 2009;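 active = inhibition above 50%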;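 also: median green fluorescence of gated singlet beads compared with DMSO control wells; 0% = DMSO wells and 100% = complete loss of bead fluorescence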
RGS8-Gao confirm – RGS8-Galphao binding modulators, confirmation, biochemical, multiplexed bead flow cytometry, single concentration; shares compounds with RGS16-Gao; bead-based flow cytometry RGS8-Galphao binding, fluorescence; actives lie on both sides; binding response (% of control), % at 10 µM; 1,700 compounds, 3% hits; AID 1836, 2009; in the data active = binding response below about 72% or above about 130%; inactive = in between;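 also: Galphao activated as GDP AlF4 complex before binding bead RGS8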
RGS7-Gao single – RGS7-Galphao binding modulators, confirmation, biochemical, multiplexed bead flow cytometry, single concentration | shares compounds with RGS16-Gao | bead-based flow cytometry RGS7-Galphao binding; actives lie on both sides | response (percent of control binding), % at 10 µM | 1,700 compounds, 7.8% hits | AID 1837, 2009; in the data active = response below about 75% or above about 130%; inactive = in between;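 also: fluorescent Galphao activated with GDP and aluminum fluoride binding bead-coupled RGS7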
RGS16-Gao single – modulators of RGS16-Galphao protein binding, confirmation, biochemical, single concentration, multiplexed bead flow cytometry; AID 1838, 2009; response (% of control binding), % at 10 µM; bead-based flow cytometry; actives lie on both sides; 1,700 compounds, 4% hits; shares compounds with RGS16-Gao; in the data active = response below about 74% or above about 130%; inactive = in between;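 also: Galphao activated as the GDP aluminium fluoride complex binding bead-coupled RGS16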
RGS4-Gao single – modulators of RGS4-Galphao protein binding, confirmation, biochemical, single concentration, multiplexed bead flow cytometry; shares compounds with RGS16-Gao; actives lie on both sides; binding response (% of control), % at 10 µM; 1,700 compounds, 4% hits; AID 1840, 2009; in the data active = binding response below about 74% or above about 130%; inactive = in between
RGS19-Gao conf – regulators of RGS19-Galphao binding, confirmation, biochemical, single point, multiplexed bead flow cytometry; response (percent of control binding), % at 10 µM; 1,700 compounds, 5% hits; AID 1841, 2009; bead-based flow cytometry RGS19-Galphao binding; actives lie on both sides; shares compounds with RGS16-Gao; in the data active = response below about 50% or above about 160%; inactive = in between;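 also: 100% = no compound control and 0% = blank background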
Starred values were filed as active, the others as inactive; [ ] = remark or other dose. Unless noted, no rule for the calls is given here.

O=C(O)/C=C\c1ccccc1Oc1ccc(F)cc1 was read as RGS16-Gao 101, RGS8-Gao reg 100, Calb biofilm kill 30, RGS4-Gao reg 127, RGS7-Gao reg 167*[activator], RGS-Gao 127*, Avidin counter 1, RGS8-Gao confirm 103, RGS7-Gao single 86, RGS16-Gao single 98, RGS4-Gao single 97 and RGS19-Gao conf 98.
`COc1ccc(-c2cc(C(F)(F)F)nc(SCC(=O)N(C)Cc3cn(C)nc3C)n2)cc1OC` gave RGS16-Gao 0.0*, RGS8-Gao reg 64, Calb biofilm kill 7, RGS4-Gao reg 78, RGS7-Gao reg 75, RGS-Gao 78*, Avidin counter 1, RGS8-Gao confirm 108, RGS7-Gao single 104, RGS16-Gao single 107, RGS4-Gao single 102 and RGS19-Gao conf 99.
`O=S(=O)(N/N=C/c1ccccc1F)c1ccccc1` gave RGS16-Gao 11*, RGS8-Gao reg 14*, Calb biofilm kill 6, RGS4-Gao reg 22*, RGS7-Gao reg inconclusive, Avidin counter 0, RGS8-Gao confirm 99, RGS7-Gao single 98, RGS16-Gao single 95, RGS4-Gao single 98 and RGS19-Gao conf 93.
For O=C(C1CCC(N2C(=O)C3CC=CCC3C2=O)CC1)N1CCCCC1 (stereo not drawn) the results were RGS16-Gao 397, RGS8-Gao reg 170*[activator], RGS4-Gao reg 129, RGS7-Gao reg 118, RGS-Gao 129*, Avidin counter 0, RGS8-Gao confirm 110, RGS7-Gao single 108, RGS16-Gao single 119, RGS4-Gao single 110 and RGS19-Gao conf 114.
CCCn1c(NCc2c[nH]c3ccccc23)nc2ccccc21 was read as RGS16-Gao 316, RGS8-Gao reg 143*[activator], RGS4-Gao reg 104, RGS7-Gao reg 103, RGS-Gao 104*, Avidin counter 0, RGS8-Gao confirm 95, RGS7-Gao single 86, RGS16-Gao single 92, RGS4-Gao single 93 and RGS19-Gao conf 73.
For Cn1c(=O)c2c(ncn2CC(O)CNc2ccc(F)cc2)n(C)c1=O (stereo not drawn) the results were RGS16-Gao 104, RGS8-Gao reg 99, Calb biofilm kill 8, RGS4-Gao reg 101 and RGS7-Gao reg inconclusive.
For CCN(CC)S(=O)(=O)c1cc(C(=O)Nc2nncs2)c(Cl)cc1Cl the results were RGS16-Gao 57, RGS8-Gao reg 77, RGS4-Gao reg 105, Avidin counter 0, RGS8-Gao confirm 97, RGS7-Gao single 96, RGS16-Gao single 91, RGS4-Gao single 94 and RGS19-Gao conf 91.
`Cc1ccn(C(=O)c2ccc(NC(=O)C3CC3)cc2)n1` gave RGS16-Gao 103, RGS8-Gao reg 100, Calb biofilm kill 16, RGS4-Gao reg 101 and RGS7-Gao reg 98.

Screens deposited in PubChem by several laboratories.
